# GPR7 antag: GPR7 receptor antagonists, primary screen, cell-based, fluorescence, single concentration; Neuropeptides B/W receptor type 1 (Homo sapiens), P48145; AID 1861, 2009; hit rate 1.1% among 290,000; GPR7-expressing cells, fluorescence antagonist assay; inhibition, % at 4.4 µM; in the data active means inhibition above about 16%, passing the limit was not always enough;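 further: cells stimulated with the agonist NPW; 0% = agonist with vehicle and 100% = vehicle without agonist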
# Target sequence (P48145 whole entry, looked up): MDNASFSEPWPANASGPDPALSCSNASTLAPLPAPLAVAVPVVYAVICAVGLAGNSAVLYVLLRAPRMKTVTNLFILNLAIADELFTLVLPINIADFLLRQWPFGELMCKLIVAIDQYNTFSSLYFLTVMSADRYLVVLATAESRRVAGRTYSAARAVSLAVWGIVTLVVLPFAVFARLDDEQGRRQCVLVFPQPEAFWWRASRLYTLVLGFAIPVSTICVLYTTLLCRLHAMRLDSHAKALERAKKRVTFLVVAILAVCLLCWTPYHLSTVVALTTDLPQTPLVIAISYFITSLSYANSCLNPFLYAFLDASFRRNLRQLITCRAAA
# OX1R antag-1: OX1R (HCRTR1) antagonists, primary screen, fluorescence, CHO/OX1R cells, Fluo-8 calcium, orexin A | Orexin/Hypocretin receptor type 1 (Homo sapiens), O43613 | Fluo-8 calcium fluorescence | inhibition, % at 5 µM | hit rate 0.43% among 330,000 | AID 434989, 2010;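 active means inhibition above its plate's threshold, mean inhibition of all tested compounds on the plate plus 3 SD, cut at about 37% in these data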;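 further: 0% = orexin A challenge wells and 100% = SB-334867-A antagonist wells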
# CHO parental Ca: ATP-evoked calcium signal inhibitors, parental CHO, primary screen, counter-screen for OX1R antagonist project, cell-based, fluorescence, Fluo-8 calcium dye. parental CHO-K1, ATP-induced calcium, Fluo-8 fluorescence. inhibition, % at 5.6 µM. hit rate 0.63% among 330,000;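 active means inhibition above that plate's mean sample inhibition plus 3 SD, cut at about 26% in these data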;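 further: 0% = ATP-challenged DMSO wells and 100% = DMSO wells without ATP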
#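 Test system: untransfected parental CHO cell line. Compound: one dose, 5.6 µM nominal. Detection: intracellular calcium via Fluo-8 no-wash fluorescent dye. Measure: % inhibition. Benchmarks: ATP-challenged DMSO wells low, unchallenged DMSO wells high.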
# TAAR1 antagonist: human TAAR1 antagonists, primary screen, Fluo-8 calcium fluorescence, CHO RD-HGA16 cells; Trace amine-associated receptor 1 (Homo sapiens), Q96RJ0; antagonist; inhibition, % at 3 µM; hit rate 1.5% among 360,000; AID 624466, 2012;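 active means inhibition above a per-plate cutoff, the mean inhibition of test compounds on that plate plus 3 SD, cut at about 49% in these data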;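 further: 0% = DMSO plus EC80 beta-PEA response and 100% = DMSO alone without agonist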
# Target sequence (Q96RJ0 whole entry, looked up): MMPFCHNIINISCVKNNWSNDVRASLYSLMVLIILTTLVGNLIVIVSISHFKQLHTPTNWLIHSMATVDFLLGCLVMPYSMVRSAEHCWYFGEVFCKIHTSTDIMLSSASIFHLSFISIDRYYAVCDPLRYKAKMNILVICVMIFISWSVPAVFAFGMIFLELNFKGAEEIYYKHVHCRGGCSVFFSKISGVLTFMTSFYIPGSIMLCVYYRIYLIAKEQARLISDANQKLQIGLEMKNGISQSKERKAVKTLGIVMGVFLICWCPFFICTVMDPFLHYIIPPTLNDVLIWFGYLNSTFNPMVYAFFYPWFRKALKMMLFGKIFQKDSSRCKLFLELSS
#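 Assay system: CHO-derived RD-HGA16 cells stably expressing human TAAR1 plus Gα16. Timing: 140 s kinetic read after compound, 140 s after agonist. Technique: kinetic Fluo-8 calcium fluorescence measurement. Measure: % inhibition of agonist calcium response.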
# TAAR1 agonist: human TAAR1 agonists, primary screen, Fluo-8 calcium fluorescence, CHO RD-HGA16 cells. Trace amine-associated receptor 1 (Homo sapiens), Q96RJ0. vehicle wells 0%, saturating PEA agonist 100%. activation, % at 3 µM. hit rate 0.99% among 360,000. AID 624467, 2012;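 active means activation above the mean activation of all test compounds in the run plus 3 SD, cut at about 38% in these data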
#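 Assay system – CHO-derived RD-HGA16 cells with stable Gα16 and human TAAR1 · Compound dosing – one-point dosing at 3 µM (nominal) · Incubation – 17-24 h seeding, 75 min 37 °C dye, 30 min RT · Measured by – kinetic Fluo-8 calcium fluorescence · Control set – DMSO vehicle as 0%, PEA at EC100 as 100% · Repeats – single well for each compound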
# OX1R antag-2: antagonists of human orexin 1 receptor (OX1R). Orexin/Hypocretin receptor type 1 (Homo sapiens), O43613. OX1R-expressing cells, FRET antagonist read-out. AID 485270, 2010. inhibition, % at 6.6 µM. hit rate 1.8% among 330,000; in the data active means inhibition mostly above about 38%, no sharp cut-off; inactive means mostly below about 40%;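 further: 0% = agonist challenge alone and 100% = reference antagonist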
# The depositor's hits bear a star; x = no result given. Sampled rows, rich in hits. Any-hit rate of the full collection: about 4.6%.
SMILES,GPR7 antag,OX1R antag-1,CHO parental Ca,TAAR1 antagonist,TAAR1 agonist,OX1R antag-2
CC(C)CC(NC(=O)c1ccc(Cl)cc1)C(=O)O (stereo unspecified),-10,-7,-4,10,7,11
O=C(COC(=O)c1ccc([N+](=O)[O-])o1)NCCc1ccccc1,x,6,-5,-7,17,32*
O=C(O)c1ccccc1Nc1cc(Cl)c2nonc2c1[N+](=O)[O-],-17,-5,-9,-30,1,61*
Cc1ccccc1Nc1nc(N)nc(COC(=O)c2cccc(S(=O)(=O)NCc3ccccc3)c2)n1,17,-7,-11,55*,28,31
Cc1c(NC(=O)Nc2ccccc2C(F)(F)F)c(=O)n(-c2ccccc2)n1C,19,-10,8,-9,0,8
O=S(=O)(NCc1ccncc1)c1ccc(F)c(F)c1,x,x,x,4,7,x
O=C(NCC1CCOCC1)C1CCC(=O)N(Cc2cccc(C(F)(F)F)c2)C1 (stereo unspecified),-14,-22,-6,-18,3,10
O=C(CCN1C(=O)/C(=C\c2ccccc2)SC1=S)NNC(=O)c1ccccc1O,-17,10,3,-19,8,64*
COc1ccc(S(=O)(=O)n2nc(-c3ccc(Cl)cc3)cc2N)cc1OC,18*,-25,0,22,-1,12
O=C(Nc1ccc(O)cc1)/C(=C\C=C\c1ccccc1)NC(=O)c1ccccc1,-5,-6,-8,50*,6,6
COc1ccc(C(=O)NCCc2nnc3ccc(SCC(=O)N4CCOCC4)nn23)cc1,6,-50,-3,-24,1,6
O=C(O)c1ccccc1C(=O)N1CCN(c2ncccn2)CC1,11,x,x,-4,10,x
CCOC(=O)c1c(C)[nH]c(C)c1S(=O)(=O)NCCc1ccc(SC)cc1,-4,-2,-5,-16,5,26
COc1ccc(CCOC(=O)c2ccc(N)c([N+](=O)[O-])c2)cc1,-10,19,47*,10,18,33
O=C(Nc1cc(C(F)(F)F)ccc1N1CCOCC1)C1Cc2ccccc2CN1C(=O)c1ccco1 (stereo unspecified),40*,-19,-18,7,-2,17
O=C(CNC(=O)c1ccccc1Br)N/N=C/c1cccs1,-6,-14,2,-19,36,-2
COc1ccccc1-c1nc(-c2ccc(Br)o2)no1,-11,-25,-15,-24,-2,55*
CS(=O)(=O)O/N=C1\CCCCC1c1ccc([N+](=O)[O-])cc1[N+](=O)[O-] (stereo unspecified),4,-3,-4,5,0,49*
O=[N+]([O-])c1ccc2cccnc2c1,x,x,x,-24,3,x
O=C(Nc1nccs1)c1cn(-c2ccccc2)nc1-c1ccncc1,-8,-50,-32,39,38*,12
CC(C)CN(C(=O)CCC(=O)OC(C)C(=O)Nc1cccc(C#N)c1)c1c(N)n(CC(C)C)c(=O)[nH]c1=O (stereo unspecified),x,-3,3,-11,2,5
CCN(CC)S(=O)(=O)c1ccc(-c2ccc(S(=O)(=O)N(CC)CC)cc2)cc1,2,19,41*,35,6,24
CCCCN(C(=O)c1cccc(S(=O)(=O)N2CC(C)OC(C)C2)c1)c1c(N)n(CCCC)c(=O)[nH]c1=O (stereo unspecified),-8,-9,-7,-1,3,1
COc1ccc(NC(=O)N(C)C[C@H]2Oc3c(NC(=O)Nc4ccccc4)cccc3C(=O)N([C@H](C)CO)C[C@@H]2C)cc1,x,-15,1,27,5,4
CCCCn1c(N)c(N(CCC(C)C)C(=O)c2ccc([N+](=O)[O-])s2)c(=O)[nH]c1=O,x,-41,-22,-2,4,37*
SMILES,GPR7 antag,OX1R antag-1,CHO parental Ca,TAAR1 antagonist,TAAR1 agonist,OX1R antag-2
O=C(Nc1nccs1)C1CCCN(S(=O)(=O)c2cccnc2)C1 (stereo unspecified),12,8,6,1,1,9
C[C@@H]1NC(=O)c2cc([N+](=O)[O-])cc(I)c2OCC[C@@H](C(=O)NC(CC(=O)O)C(N)=O)NC(=O)[C@H](CC(N)=O)NC1=O (stereo partly specified),3,41,51*,x,x,31
CN(CC(=O)Nc1ccccc1Br)C(=O)COc1ccc2ccccc2c1,x,1,-16,-14,10,41*
O=c1[nH]c2cc([N+](=O)[O-])c([N+](=O)[O-])cc2[nH]c1=O,-9,0,1,-3,12,56*
CSCCC(NC(=O)COc1ccccc1)C(=O)N(C)CC(=O)Nc1ccc(Cl)cc1 (stereo unspecified),x,-28,-18,-5,6,0
CCC(C)c1ccccc1N1CC(C(=O)Nc2ccccc2N2CCCC2)CC1=O (stereo unspecified),23,-20,-20,6,2,24
O=C(NCc1ccccc1)C1CCCN1S(=O)(=O)c1ccc(Cl)cc1 (stereo unspecified),-14,-20,-27,-23,6,7
O=C1N=C(N2CCOCC2)S/C1=C\c1ccncc1,-15,0,3,-30,2,39*
COc1ccc(/C=C/C(=O)OCC(=O)NC2CCCC(C)C2C)c(OC)c1 (stereo unspecified),x,4,-15,-2,-2,10
Nn1c(SCC(=O)Nc2ccccc2F)nnc1-c1cccs1,x,-14,2,-9,0,14
Cc1ccc2c(c1)nnn2C1CCN(S(=O)(=O)c2ccc(C(=O)O)cc2)CC1,-12,-4,-4,-2,-1,5
CCc1nc(SCC(=O)N2CCCc3ccccc32)c2oc3ccccc3c2n1,-2,-6,-11,23,7,48*
CN1CCN(c2ccc([N+](=O)[O-])cc2S(=O)(=O)N2CCOCC2)CC1,3,-13,1,6,9,94*
CCOC(=O)c1ccc(N2CCN(c3ccc(F)cc3)CC2)c(NC(=O)Nc2cccc(OC)c2)c1,-9,10,5,58*,9,18
O=C1NC(=S)NC1=Cc1ccccc1O,x,x,x,12,47*,x
CCCCCc1nc2ccccc2c(=O)n1NC(=O)c1c(O)c2cccc3c2n(c1=O)CCC3,-3,x,x,x,x,x
Oc1cc(NCCN2CCOCC2)cc2cccnc12,x,2,-1,8,10,54*

# Bioassay records from PubChem.
